Results reported in ChEMBL document CHEMBL1137147, “Low molecular weight thrombin inhibitors with excellent potency, metabolic stability, and oral bioavailability” (Bioorg Med Chem Lett, 2004).
pKi: −log10 of the molar value.

Experiments:
[1] = Area under the curve in dog when administered 1 mg/kg perorally; format: ADME, organism-based, Canis lupus familiaris; parameters: dose 1 mg/kg, route oral; conditions: in vivo, po
How it was run: (§1)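 Amorphous TFA salts given orally at 1 mg/kg in 1% methocel to beagle dogs (n = 2). Blood sampled over 8 h post dose plus a final 24 h sample. Drug isolated from plasma by solid-phase extraction and quantified by LC–MS/MS against a standard curve. AUC and t1/2 derived from the concentration–time curve.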

[2] = Plasma half life in dog when administered 1 mg/kg perorally; format: ADME, organism-based, Canis lupus familiaris; parameters: dose 1 mg/kg, route oral; conditions: po; how it was run: as §1
Rattus norvegicus [3] = experiment: Percent free rat plasma protein binding after administration of the compound; format: functional
Prothrombin = Prothrombin (Homo sapiens, UniProt P00734); experiment: Inhibition constant against human Thrombin
Rattus norvegicus [4] = experiment: Effect (10 ug/kg/min) on FeCl3 induced clot formation on carotid artery, expressed as no. of vessel occlusions out of 5 rats; format: functional
How it was run: (§2)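 Anesthetized rats given test compound by intravenous infusion at 10 µg/kg/min for 180 min. Topical FeCl3 applied to the carotid artery at 120 min post dose, then carotid blood flow monitored for 60 min. Result is the number of animals with occluded vessels (n = 5 or 6).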

[5] = Percent free human plasma protein binding after administration of the compound; format: functional
Rattus norvegicus [6] = experiment: Effect (10 ug/kg/min) on FeCl3 induced clot formation on carotid artery, expressed as no. of vessel occlusions out of 6 rats; format: functional; how it was run: as §2

Row | Compound | AUC [1] [µM·h] | half-life [2] [h] | Activity (Rattus norvegicus [3]) [%] | pKi (Prothrombin) | Activity (Rattus norvegicus [4]) | Activity [5] [%] | Activity (Rattus norvegicus [6])
1 | NCc1ccc(Cl)cc1CNC(=O)[C@@H]1CCCN1C(=O)CO | 30 | 13 | 9 | 9.30 | 4 | 1 | –
2 | CC(C)(C1CC1)[C@@H](O)C(=O)N1CC[C@H]1C(=O)NCc1cc(Cl)ccc1CN | 11 | 4.7 | 17 | 8.43 | 0 | 11 | –
3 | C[C@](O)(C(=O)N1CCC[C@H]1C(=O)NCc1cc(Cl)ccc1CN)c1ccccc1 | 21 | 3.1 | – | 8.33 | – | – | –
4 | NCc1ccc(Cl)cc1CNC(=O)[C@@H]1CCCN1C(=O)[C@@H](O)c1ccccc1 | – | – | – | 7.10 | – | – | –
5 | CC(C)(C)[C@@H](O)C(=O)N1CCC[C@H]1C(=O)NCc1cc(Cl)ccc1CN | 10 | 5.4 | 54 | 8.68 | – | 24 | 0
6 | NCc1ccc(Cl)cc1CNC(=O)[C@@H]1CCCN1C(=O)[C@H](O)c1ccccc1 | 1.4 | 2 | – | 9.05 | – | – | –
7 | CC(C)[C@@H](O)C(=O)N1CCC[C@H]1C(=O)NCc1cc(Cl)ccc1CN | 4.9 | 4.2 | 60 | 8.25 | – | 63 | 2
8 | CC(C)(C)[C@@H](O)C(=O)N1CC[C@H]1C(=O)NCc1cc(Cl)ccc1CN | 3.5 | 3.4 | 26 | 8.30 | 0 | 21 | –
9 | NCc1ccc(Cl)cc1CNC(=O)[C@@H]1CCCN1C(=O)[C@H](O)C1CCCCC1 | 1.7 | 2 | 36 | 9.57 | – | 4 | 0
10 | C[C@@](O)(C(=O)N1CCC[C@H]1C(=O)NCc1cc(Cl)ccc1CN)c1ccccc1 | 14 | 3.4 | 24 | 8.57 | – | 15 | 1
